Results as given in the array DNA melting data of Ke et al. (doi:10.1101/2024.01.08.574731).

Experiments:
[1] = folding enthalpy; higher = less favourable; fluorescence melt of hairpins on a sequencing array, two-state fit; settings: sodium 0.088 M
How it was run: (§1)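 With Cy3 and quencher oligos annealed, library hairpins on a sequenced MiSeq flow cell were imaged for Cy3 fluorescence in 50 mM Na-HEPES pH 8.0, 25 mM NaCl, in 2.5 °C steps up to 60 °C. Melting temperature and folding enthalpy were derived from bootstrapped two-state fits of signals normalised to pre-quench Cy3 and to control constructs. Four replicates were combined by inverse variance, with fitted temperatures raised by 9.35 °C to match UV melts.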

[2] = melting temperature; fluorescence melt of hairpins on a sequencing array, two-state fit, raised by 9.35 °C to match UV melts; settings: sodium 0.088 M
How it was run: as §1

GTTGTGGGAAACCACAGC (.(((((....))))).) gave a folding enthalpy [1] of -20 kcal/mol and a Tm [2] of 49.7 °C.
GCTTTGCGAAAGCATCGC ((..(((....)))..)) gave a folding enthalpy [1] of -13.7 kcal/mol and a Tm [2] of 48.7 °C.
With GTTGGCGAAAGCCGAAAC ((((((....)))..))) the folding enthalpy [1] was -8.56 kcal/mol and the Tm [2] was 38.2 °C.
For TAAGCGAAAGCTTA (((((....))))), the folding enthalpy [1] was -15 kcal/mol and the Tm [2] was 54.5 °C.
In the case of GATCCTGCTGAGGATC ((((((....)))))), the folding enthalpy [1] is reported as -52.2 kcal/mol and the Tm [2] is reported as 51.4 °C.
With GAACACGAAAGTGCCTTC ((((((....)))..))) the folding enthalpy [1] was -18.7 kcal/mol and the Tm [2] was 32.9 °C.
GCGATGGGAAACCGTCGC ((((.((....)).)))) showed a folding enthalpy [1] of -50.2 kcal/mol and a Tm [2] of 58.9 °C.
Work on GCTGAGGGAAACCTCAGC (((((((....))))))) yielded a folding enthalpy [1] of -45.2 kcal/mol and a Tm [2] of 69.2 °C.
Work on GTGTGGGGAAACTCACGC (.(((.(....).))).) yielded a folding enthalpy [1] of -28 kcal/mol and a Tm [2] of 44.7 °C.
In the case of GATCCTGCTTAGGATC ((((((....)))))), the folding enthalpy [1] is reported as -42.9 kcal/mol and the Tm [2] is reported as 52.4 °C.
GTTGTAACGAAAGTTAAC (((..(((....)))))) gave a folding enthalpy [1] of -26.1 kcal/mol and a Tm [2] of 37.9 °C.
Work on GAGTCGGCGAAAGCCCTC (((..(((....)))))) yielded a folding enthalpy [1] of -9.6 kcal/mol and a Tm [2] of 25.6 °C.
GATCTAACGATAGATC ((((((....)))))) showed a folding enthalpy [1] of -29.4 kcal/mol and a Tm [2] of 34.1 °C.
Work on GGTAACGAAAGTTCGACC ((((((....)))..))) yielded a folding enthalpy [1] of -16 kcal/mol and a Tm [2] of 28 °C.
With GTTGCCGGAAACGGCGAC ((.((((....)))).)) the folding enthalpy [1] was -20.1 kcal/mol and the Tm [2] was 64.1 °C.
TGCTAGAAATAGCA (((((....))))) gave a folding enthalpy [1] of -14.6 kcal/mol and a Tm [2] of 41.2 °C.
GAGTTCGGAAACGAATTC ((.((((....)))).)) showed a folding enthalpy [1] of -30.8 kcal/mol and a Tm [2] of 44 °C.
For GACGATGGAAACGTTGTC (((.(.(....).).))), the folding enthalpy [1] was -22.2 kcal/mol and the Tm [2] was 34 °C.
Sequence GGTATCGAAAGATTAACC ((((((....)))..))) has a folding enthalpy [1] of -17 kcal/mol and a Tm [2] of 30.3 °C.
GACGGCCGAAAGGCGGTC (((.(((....))).))) gave a folding enthalpy [1] of -25.1 kcal/mol and a Tm [2] of 67.9 °C.
GCGGTAGAAATACCGC ((((((....)))))) showed a folding enthalpy [1] of -36 kcal/mol and a Tm [2] of 66.9 °C.
GCCGACCGAAAGGTGGGC (((.(((....))).))) showed a folding enthalpy [1] of -34.4 kcal/mol and a Tm [2] of 67.4 °C.
Sequence GCGACGCGAAAGCCTAGC ((.(.((....)).).)) has a folding enthalpy [1] of -18.9 kcal/mol and a Tm [2] of 43.5 °C.
For GTCGCTACGAAAGTAGAC (((..(((....)))))), the folding enthalpy [1] was -14.6 kcal/mol and the Tm [2] was 33.3 °C.
With GCCTTAGGAAACCAAGGC (((((.(....).))))) the folding enthalpy [1] was -27.4 kcal/mol and the Tm [2] was 45.2 °C.
Sequence GCGGAGCGAAAGCTGAGC ((..(((....)))..)) has a folding enthalpy [1] of -14.6 kcal/mol and a Tm [2] of 56.5 °C.
Sequence GCGCTCGAAAGAGCCCGC ((((((....)))..))) has a folding enthalpy [1] of -11.8 kcal/mol and a Tm [2] of 43.4 °C.
Sequence GGGGACCCGAAAGGGCCC (((..(((....)))))) has a folding enthalpy [1] of -16.4 kcal/mol and a Tm [2] of 62.3 °C.
Sequence GACGACGGAAACGTCGCC (.(((((....))))).) has a folding enthalpy [1] of -12.2 kcal/mol and a Tm [2] of 53.1 °C.
In the case of GCACAGCGAAAGCACTGC (((..((....))..))), the folding enthalpy [1] is reported as -11.7 kcal/mol and the Tm [2] is reported as 35.8 °C.
For GCTCGAGGAAACTCAAGC (((.(((....))).))), the folding enthalpy [1] was -30.7 kcal/mol and the Tm [2] was 37.7 °C.
For GCTCAGGAAACTGAGC ((((((....)))))), the folding enthalpy [1] was -42.4 kcal/mol and the Tm [2] was 64.7 °C.
GAACTCGAAAGAGTTC ((((((....)))))) gave a folding enthalpy [1] of -39.3 kcal/mol and a Tm [2] of 61.6 °C.
For GGGTACCGAAAGGTCCC (((.(((....)))))), the folding enthalpy [1] was -24.2 kcal/mol and the Tm [2] was 54.9 °C.
For GATCAAGGCCTTGATC ((((((....)))))), the folding enthalpy [1] was -51.6 kcal/mol and the Tm [2] was 55 °C.
Sequence GCACTCGAAAGAGGCTGC ((((((....)))..))) has a folding enthalpy [1] of -19.6 kcal/mol and a Tm [2] of 53 °C.
With GATCCTGTGAGGATC ((((((...)))))) the folding enthalpy [1] was -32.3 kcal/mol and the Tm [2] was 53.3 °C.
For GTGATCTCGAAAGAGCAC (((..(((....)))))), the folding enthalpy [1] was -25.7 kcal/mol and the Tm [2] was 45.5 °C.
In the case of GATCTTATTAAAGATC ((((((....)))))), the folding enthalpy [1] is reported as -30.7 kcal/mol and the Tm [2] is reported as 42.8 °C.
Sequence GGTGGCCGAAAGGCAACC (((.(((....))).))) has a folding enthalpy [1] of -28.1 kcal/mol and a Tm [2] of 66.5 °C.
Work on GATCTTCAGTAAGATC ((((((....)))))) yielded a folding enthalpy [1] of -30.6 kcal/mol and a Tm [2] of 40.7 °C.
Work on GATCCTCTAAAGGATC ((((((....)))))) yielded a folding enthalpy [1] of -39.3 kcal/mol and a Tm [2] of 52.4 °C.
Sequence AACCAGAAATGGTT (((((....))))) has a folding enthalpy [1] of -14.8 kcal/mol and a Tm [2] of 40.2 °C.
With GCTGCCGAAAGGCTAAGC ((((((....)))..))) the folding enthalpy [1] was -16.8 kcal/mol and the Tm [2] was 53.8 °C.
For GGCCCGCGAAAGCGTGCC (((.(((....))).))), the folding enthalpy [1] was -26.5 kcal/mol and the Tm [2] was 67.3 °C.
Sequence GACCAGGGAAACCTAGTC (((.(((....))).))) has a folding enthalpy [1] of -16.9 kcal/mol and a Tm [2] of 32.7 °C.
